Test results published in publication PMC4459094 (FEBS Open Bio, 2015).

What was measured:
hMIP = conditions: continuous activity assay with fluorogenic substrate Abz-GFSPFRQ-EDDnp; cited from earlier work
[1] = biological target: T1, recombinant human mitochondrial intermediate peptidase (hMIP) (Homo sapiens, UniProt Q99797); test: Hydrolysis of FRET peptides by hMIP in solution; assay type: biochemical; conditions: analogue without the P8 and P5 versus Abz-FRSGQPLQNKVQLQ-EDDnp
T1 sequence (Q99797 36-713): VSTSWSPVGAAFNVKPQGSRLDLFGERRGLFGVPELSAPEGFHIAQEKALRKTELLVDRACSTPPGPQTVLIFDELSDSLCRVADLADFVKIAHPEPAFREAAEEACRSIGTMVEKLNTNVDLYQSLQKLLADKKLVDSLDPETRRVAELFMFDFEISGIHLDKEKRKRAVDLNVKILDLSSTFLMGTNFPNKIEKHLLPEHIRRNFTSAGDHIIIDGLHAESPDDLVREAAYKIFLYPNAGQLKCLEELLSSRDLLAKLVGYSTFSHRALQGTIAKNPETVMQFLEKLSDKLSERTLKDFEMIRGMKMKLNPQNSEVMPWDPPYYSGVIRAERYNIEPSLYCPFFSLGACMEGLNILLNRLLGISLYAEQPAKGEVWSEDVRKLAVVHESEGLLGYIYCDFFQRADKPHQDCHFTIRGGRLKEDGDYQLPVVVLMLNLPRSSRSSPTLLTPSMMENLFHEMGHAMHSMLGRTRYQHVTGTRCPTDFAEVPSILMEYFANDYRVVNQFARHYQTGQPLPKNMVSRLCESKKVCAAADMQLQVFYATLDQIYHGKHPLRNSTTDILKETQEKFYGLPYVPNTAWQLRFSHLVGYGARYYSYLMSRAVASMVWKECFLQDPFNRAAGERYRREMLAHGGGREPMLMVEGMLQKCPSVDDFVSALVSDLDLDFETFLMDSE
How it was run: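 Recombinant human MIP with an N-terminal His6 tag replacing the mitochondrial signal sequence, expressed in E. coli BL21(DE3)pLysS and purified by Ni-affinity then anion-exchange chromatography. Abz/EDDnp FRET peptide hydrolysis was followed fluorometrically (ex 320, em 420 nm). Rates were converted to moles per second using standard peptide fluorescence before and after total hydrolysis, with under 10% substrate consumed. kcat, KM and kcat/KM are given as means ± SD.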

C[C@H](CS)C(=O)N1CCC[C@H]1C(=O)O [captopril]
inhibition of hMIP (hMIP): small level of inhibition

O=C(O)CNC(=O)C(CS)Cc1ccccc1 (stereo not drawn) [thiorphan]
inhibition of hMIP (hMIP): small level of inhibition

Abz-QPLQNKVQ-EDDnp [Abz-QPLQ↓NKVQ-EDDnp]
fold lower specificity constant than Abz-FRSGQPLQNKVQLQ-EDDnp [1]: 7 fold
